The text below walks through data of the RNAGym collection of RNA variant scans (doi:10.1126/science.aae0568).

B1: tRNA (parent)
chain: GUUCCGUUGGCGUAAUGGUAACGCGUCUCCCUCCUAAGGAGAAGACUGCGGGUUCGAGUCCCGUACGGAACG

This sample holds only a part of the variants without activity.

This series covers variants of B1. Put plainly: yeast fitness relative to wild type (ratio to wild type); higher = fitter; tRNA-Arg(CCU), competitive growth, 37 C, YPD. Put shortly:
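Genotype frequency changes were the basis for Darwinian fitness relative to wild type. The frequencies came from 100-nucleotide paired-end sequencing of gene amplicons from the start population and each end population of pooled yeast strains with tRNA-Arg(CCU) gene variants at the native locus. Competition ran in YPD at 37°C for 24 hours in six replicates, genotypes needed ≥ 100 starting reads, and estimates < 0.5 were set to 0.5.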
Turning to GUUCCGUUAGCGUCAUGGUAACGCGUUUCCCUCCUAAGGAGAAGAUUGCGGCUUCGAGUCCCGUACGGAACG [G9A A14C C27U C46U G52C], the yeast fitness came to 0.53.
For GUUCCGUGGGCGUAAUGGUAACGCGUCUCCCCGCUAAGGAGAAGACUGCGGGUUCGAGUCACGUAUGGAACG [U8G U32C C33G C61A C66U] the value was no more than 0.5.
Consider GUUCCGUGGGCAUAAUGGUGACGCGUCUCCCUCCUAAGGAGAAGACUGCGGGUUCGAGUCCCGUACGGAACG [U8G G12A A20G], for which the yeast fitness is no more than 0.5.
For GUUCCGUGGGCGUAAUGGUAACGCGUCUCCCUCCUAAGGAGAAGACUGCGGGUCCGAGUCCCGUACGGAACG [U8G U54C] the value was 0.565.
For GUUCCGUGGGCGUAAUGGUAACGCGUCUCCCUCCUAAGGAGAAGACUGCGGCUUCGAGUCCCGUACAGAACG [U8G G52C G67A] the value was no more than 0.5.
For GUUCCGUUAGCGUGAUGGUAACGCGUCUCCCUCCUAGGGAGAAGACUGCGGGUUCGAGUCCCGUACGGAACG [G9A A14G A37G] the value was 0.624; for GUUCCGUGGGCGUAAUGGUAACGCGACUCCCUCCUAAGGAGAAGACUGCGGGUUCGAGUCCCGUACGGAACG [U8G U26A], 0.605; for GUUCCGUGGGCGUAAUGGUAACGCGCCUCCCUCCUAAGGAGAAGACUGCGGGUUCGAGUCCCGUACGGAACG [U8G U26C], 0.592.
In the case of GUUCCGUUAGCGUGAUGGUAACGCGUCUCCCUCCUAAGGAGAAGACUGCGGGUUCGAGUCUCGUACGGAGCG [G9A A14G C61U A70G], the yeast fitness is no more than 0.5.
GUUCCGUGGGCGUAAUGGUAACGCGUCUCCCUCCUAAGGAGAAGACUGCGAGUUCGAGUCCCGUCUGGAACG [U8G G51A A65C C66U]: the yeast fitness is no more than 0.5.
The result for GUUCCGUGGGCGUAAUAGUCAGGCGUCUGCCUCGUAAGGAGAAGACUGCGGGUUCGAGUUCUGUACGGGACG [U8G G17A A20C C22G C29G C34G C60U C62U A69G] reads no more than 0.5.
For GUUCCGUGGGCGUAAAGGUAACGCGUCUCCCUCAUCAGGAGAAGACUGCGGGUUCGAGUCCCGCAAGGAACG [U8G U16A C34A A36C U64C C66A] the value was no more than 0.5; for GUUCCGUUAGCGUAAUGGUAACGCGUCUCCCUCCUAAGGAGAAGACUGCGGGUUCGAGUCCCGUACGGAACG [G9A], 0.991.
The result for GUUCCGUGGGCGUAAUGGUAACGCGUCUCCCUCCUAAAGAGAAGACUGCGGGUUCGAGUCCCGUACAGUACG [U8G G38A G67A A69U] reads no more than 0.5; that for GUUCCGUGGGCGUAAUGGAAACGCGUCUCCCUCCUAAGGAGAAGACUGCGGGUACGUGUCCCGUAUGGAACG [U8G U19A U54A A57U C66U], 0.576; that for GUUCCGUGGGCGUAAUGGUAACGCGUCUCCCUCCGAAGGAGAAGACUGCGGGUUCGAGUCCCGUACGGAACG [U8G U35G], no more than 0.5.
Take GUUCCGUGGGCGUAAUGGUAACGCGUCUCCCUCCCAAGGAGAAGACUGCGGGUUCGAGUCCCGUACGGAACG [U8G U35C]: the yeast fitness turned out to be 0.767.
The result for GUUCCGUGGGCGUAAUGGAAAAGCGUCUCCCUCCUAAGGAGAAGACUGCGGGUUCGAGUCCCGUAUGGAACG [U8G U19A C22A C66U] reads no more than 0.5; that for GUUCCGUGGGCGUAAUGGUAACGCGUCUCCCUCCUAAGGAGAAGACUGCCGGUUCGAGUCCCGGACGGAACG [U8G G50C U64G], 0.56.
As for GUUCCGUGGGCGAAAUGGUAACGCGUCUCCCUCGUAAGGAGAAGACUGCGGGUUCGAGUCCCGUACGGAACG [U8G U13A C34G], the yeast fitness is no more than 0.5.
For GUUCCGUUAGCGUCAUGGUAACGCCUCUCCCUCCUAAGGAGAAGACUGCGGGUUCAAGUCCCGUACGGAACG [G9A A14C G25C G56A] the value was 0.579; for GUUCCGUGGGCGAAAUGGUAACGCGUCUCCCUCCUAAGGAGAGGACUGCGGGAUCGAGUCCCGUACGGAACG [U8G U13A A43G U53A], 0.58.
With GUUCCGUGGGCGUAAUGGUAACGCGUCUCCCCGCUAAGGAGAAGACUGCGGGUUCGAGUCCCGUACGGAACG [U8G U32C C33G], the yeast fitness was no more than 0.5.
For GUUCCGUGGGCGUAAUGCUAACGCGUCUCCCUCCUAGGGGGAAGACUGCGGGUUGGAGUCCCGUAAGGAACG [U8G G18C A37G A40G C55G C66A] the value was no more than 0.5.
For GUUCCGUGGGCGUAAUGGUAACGCGUCGCCCUCAUAAGGAGAAGACUGCGGGUUCGAGUCCCGUACGGAACG [U8G U28G C34A] the value was no more than 0.5; for GUUCCGUUAGCGUGAUGGUAACGCGUCUCCCUCCUAAGGAGAAGACUGCGGGUUCAAGUCCCGUACAGAACG [G9A A14G G56A G67A], no more than 0.5.
For GUUCCGUGGGCGUAAUGGCAACGCGUCUCCCUCCUAAGGAGAAGAAUGCGGGUUCGAGUCCCGUACGGAACG [U8G U19C C46A] the value was 0.853; for GUUCCGUGGGCGUAAUGGUAACGCGUCUCCCUCCUAAGGAGAAGACUGCGGGUUCGAGUCCCGUACGCAACG [U8G G68C], 0.583; for GUUCCGUGGGCAUAAUGGUACCGCGCCUCCCUCCUAAGGAGAAGACUGCGGGUUCGAGUUCCGUACGGAACG [U8G G12A A21C U26C C60U], no more than 0.5.
With GUUCCGUGGGCGUAAUGGUAACGCGACUCCCUCCUAAGGAGAAGACUGCGGAUACGAGUACCGUACGGAACG [U8G U26A G52A U54A C60A], the yeast fitness is no more than 0.5.
The result for GUUCCGUGGGCGUAAGGGUAACGCGUCUCCCUCCUAAGGAGAAGACUGCGGGUUCGAGUCCGGUACGGAACG [U8G U16G C62G] reads 0.616; that for GUUCCGUGGCCGUAAUGGUGACGCGUCUCCCUCCUAAGGAGAAGACUGCGGGUUCGAGUCCCAUACGGAACG [U8G G10C A20G G63A], no more than 0.5; that for GUUCCGUGGGCGUAAUGGUAACGCGUCUCCCUCCUAACGAGAAGACUGCGGGUUCGAGUCCCGUACUGAACG [U8G G38C G67U], 0.529.
The result for GUUCCGUGGGCGUAAUGGUAACGCGUCUCCCUCCUAAGCAGAAGACUGCGGGUUCGAGGCCCGUAUGGAACG [U8G G39C U59G C66U] reads no more than 0.5.
The result for GUUCCGUGGGCGUAAUAGUAACGGGUCUCCCUCCUAAGGAGAAGACUGCGGGUUCGAGUCCCGUAUGGAACG [U8G G17A C24G C66U] reads no more than 0.5.
For the variant GUUCCGUGGGCGUAAUGCUAAUGCGUCUUCCUCCUAAGGAGAAGAAUGCGGGUUGGAGUCCCGUACGGAACG [U8G G18C C22U C29U C46A C55G], the yeast fitness worked out at 0.574.
Consider GUUCCGUGGGCGAAAUGGUAACGCGUCUCCCUCCUAAGGAGAAGACUGCGGGUUCGAGUCCCGUACGGAACG [U8G U13A], for which the yeast fitness stood at 0.56.
